From the M2OR odorant receptor database
Residue numbers refer to the chain shown, from its start.

Key:
Conditions in all cases: stereoisomer not certain
[1] = target: T1, OR2A12 (Homo sapiens) (UniProt Q8NGT7)
T1 sequence (whole entry): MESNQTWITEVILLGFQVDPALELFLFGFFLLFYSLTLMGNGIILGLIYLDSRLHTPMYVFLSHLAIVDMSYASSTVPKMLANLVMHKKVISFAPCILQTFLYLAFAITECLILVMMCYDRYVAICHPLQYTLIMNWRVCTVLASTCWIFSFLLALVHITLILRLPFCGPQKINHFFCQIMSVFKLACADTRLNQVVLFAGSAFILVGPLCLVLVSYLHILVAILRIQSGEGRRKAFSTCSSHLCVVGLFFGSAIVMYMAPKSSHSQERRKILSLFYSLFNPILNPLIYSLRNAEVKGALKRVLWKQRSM
In short: (§1)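 Assay methods differ from source to source, frequently being transient luciferase assays in mammalian cell lines. For each receptor–molecule pair, the label responsive (active) applies when the original authors judged the measured signal statistically different from baseline, and non-responsive (inactive) applies otherwise.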

[2] = target: T2, OR2A14 (Homo sapiens) (UniProt Q96R47)
T2 sequence (whole entry): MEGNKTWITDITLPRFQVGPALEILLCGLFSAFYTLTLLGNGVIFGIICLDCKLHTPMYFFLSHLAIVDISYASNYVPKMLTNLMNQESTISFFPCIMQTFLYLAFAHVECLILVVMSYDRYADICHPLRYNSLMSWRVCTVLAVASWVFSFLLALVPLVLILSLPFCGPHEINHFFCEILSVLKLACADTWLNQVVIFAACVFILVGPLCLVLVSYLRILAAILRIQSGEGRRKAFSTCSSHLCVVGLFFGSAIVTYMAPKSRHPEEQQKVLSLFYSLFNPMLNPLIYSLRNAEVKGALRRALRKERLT
In short: as §1

[3] = target: T3, OR2A2 (Homo sapiens) (UniProt Q6IF42)
T3 sequence (whole entry): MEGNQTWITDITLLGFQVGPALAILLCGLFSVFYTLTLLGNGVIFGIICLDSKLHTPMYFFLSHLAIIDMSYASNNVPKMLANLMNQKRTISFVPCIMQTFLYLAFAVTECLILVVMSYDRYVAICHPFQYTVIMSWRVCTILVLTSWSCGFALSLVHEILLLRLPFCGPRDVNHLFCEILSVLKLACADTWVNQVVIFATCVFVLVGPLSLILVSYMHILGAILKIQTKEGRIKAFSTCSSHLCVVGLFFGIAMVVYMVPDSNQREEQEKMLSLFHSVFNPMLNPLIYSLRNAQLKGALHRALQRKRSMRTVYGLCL
In short: as §1

[4] = target: T4, OR2A25 (Homo sapiens) (UniProt A4D2G3)
T4 sequence (whole entry): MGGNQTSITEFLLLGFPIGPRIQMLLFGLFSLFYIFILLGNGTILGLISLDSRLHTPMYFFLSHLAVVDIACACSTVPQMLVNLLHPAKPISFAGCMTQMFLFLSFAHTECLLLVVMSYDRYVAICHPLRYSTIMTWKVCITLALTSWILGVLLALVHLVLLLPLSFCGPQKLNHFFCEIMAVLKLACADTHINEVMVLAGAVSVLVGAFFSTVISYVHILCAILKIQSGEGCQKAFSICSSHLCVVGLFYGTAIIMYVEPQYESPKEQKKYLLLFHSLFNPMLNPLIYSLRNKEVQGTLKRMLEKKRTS
In short: as §1

[5] = target: T5, OR2A4 (Homo sapiens) (UniProt O95047)
T5 sequence (whole entry): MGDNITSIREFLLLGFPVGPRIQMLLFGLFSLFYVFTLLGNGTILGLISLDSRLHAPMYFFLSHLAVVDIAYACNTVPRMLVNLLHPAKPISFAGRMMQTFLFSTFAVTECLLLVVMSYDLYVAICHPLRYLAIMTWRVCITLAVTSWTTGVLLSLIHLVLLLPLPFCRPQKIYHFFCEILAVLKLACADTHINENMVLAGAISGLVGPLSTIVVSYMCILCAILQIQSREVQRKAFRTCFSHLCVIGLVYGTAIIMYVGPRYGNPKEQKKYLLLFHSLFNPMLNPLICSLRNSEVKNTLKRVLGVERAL
In short: as §1

[6] = target: T6, OR2A5 (Homo sapiens) (UniProt Q96R48)
T6 sequence (whole entry): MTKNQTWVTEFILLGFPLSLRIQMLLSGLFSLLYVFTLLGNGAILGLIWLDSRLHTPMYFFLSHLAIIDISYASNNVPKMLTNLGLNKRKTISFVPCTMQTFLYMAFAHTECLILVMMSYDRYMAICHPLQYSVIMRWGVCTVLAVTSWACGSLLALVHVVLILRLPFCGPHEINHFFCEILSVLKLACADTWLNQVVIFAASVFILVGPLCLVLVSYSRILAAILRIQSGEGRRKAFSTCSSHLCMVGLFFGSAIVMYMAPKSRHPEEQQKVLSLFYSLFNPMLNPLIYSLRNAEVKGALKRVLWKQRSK
In short: as §1

[7] = target: T7, OR2A7 (Homo sapiens) (UniProt Q96R45)
T7 sequence (whole entry): T5 sequence (whole entry) with R9T, R238C, V250F
In short: as §1

[8] = target: T8, OR2AE1 (Homo sapiens) (UniProt Q8NHA4)
T8 sequence (whole entry): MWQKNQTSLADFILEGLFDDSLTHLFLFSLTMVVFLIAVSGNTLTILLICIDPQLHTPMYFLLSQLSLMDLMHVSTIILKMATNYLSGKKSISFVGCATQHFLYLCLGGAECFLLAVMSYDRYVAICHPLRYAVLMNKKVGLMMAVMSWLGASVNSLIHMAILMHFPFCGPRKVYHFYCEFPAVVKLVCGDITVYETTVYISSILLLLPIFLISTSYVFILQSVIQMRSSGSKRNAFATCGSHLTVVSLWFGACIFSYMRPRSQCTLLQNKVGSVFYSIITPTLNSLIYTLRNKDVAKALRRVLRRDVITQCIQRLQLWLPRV
In short: as §1

[9] = target: T9, OR2AG1 (Homo sapiens) (UniProt Q9H205)
T9 sequence (whole entry): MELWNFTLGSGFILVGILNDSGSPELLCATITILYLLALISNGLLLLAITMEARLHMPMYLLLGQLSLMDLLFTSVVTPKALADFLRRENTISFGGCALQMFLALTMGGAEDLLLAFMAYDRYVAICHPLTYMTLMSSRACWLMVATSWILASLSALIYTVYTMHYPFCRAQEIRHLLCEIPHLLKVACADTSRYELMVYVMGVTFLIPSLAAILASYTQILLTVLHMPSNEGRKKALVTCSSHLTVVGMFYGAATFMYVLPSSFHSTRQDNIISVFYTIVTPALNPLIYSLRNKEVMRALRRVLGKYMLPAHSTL
In short: as §1

[10] = target: T10, OR2AG2 (Homo sapiens) (UniProt A6NM03)
T10 sequence (whole entry): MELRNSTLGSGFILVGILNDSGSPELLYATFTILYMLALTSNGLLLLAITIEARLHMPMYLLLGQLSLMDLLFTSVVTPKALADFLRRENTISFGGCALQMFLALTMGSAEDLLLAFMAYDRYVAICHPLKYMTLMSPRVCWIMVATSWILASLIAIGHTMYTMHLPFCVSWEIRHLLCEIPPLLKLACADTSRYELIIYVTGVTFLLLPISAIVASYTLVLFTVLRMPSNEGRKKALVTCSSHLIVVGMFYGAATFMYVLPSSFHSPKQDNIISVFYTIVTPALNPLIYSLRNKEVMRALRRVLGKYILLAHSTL
In short: as §1

[11] = target: T11, OR2AJ1 (Homo sapiens) (UniProt Q8NGZ0)
T11 sequence (whole entry): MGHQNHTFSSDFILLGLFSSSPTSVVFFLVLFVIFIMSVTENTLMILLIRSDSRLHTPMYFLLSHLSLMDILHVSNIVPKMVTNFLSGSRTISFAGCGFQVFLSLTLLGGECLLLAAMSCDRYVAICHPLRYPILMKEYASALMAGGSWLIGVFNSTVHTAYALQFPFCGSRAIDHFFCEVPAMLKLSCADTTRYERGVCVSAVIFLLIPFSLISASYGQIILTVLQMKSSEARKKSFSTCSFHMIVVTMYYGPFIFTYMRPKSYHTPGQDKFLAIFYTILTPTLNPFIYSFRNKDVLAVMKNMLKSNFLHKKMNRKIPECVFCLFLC
In short: as §1

[12] = target: T12, OR2AK2 (Homo sapiens) (UniProt Q8NG84)
T12 sequence (whole entry): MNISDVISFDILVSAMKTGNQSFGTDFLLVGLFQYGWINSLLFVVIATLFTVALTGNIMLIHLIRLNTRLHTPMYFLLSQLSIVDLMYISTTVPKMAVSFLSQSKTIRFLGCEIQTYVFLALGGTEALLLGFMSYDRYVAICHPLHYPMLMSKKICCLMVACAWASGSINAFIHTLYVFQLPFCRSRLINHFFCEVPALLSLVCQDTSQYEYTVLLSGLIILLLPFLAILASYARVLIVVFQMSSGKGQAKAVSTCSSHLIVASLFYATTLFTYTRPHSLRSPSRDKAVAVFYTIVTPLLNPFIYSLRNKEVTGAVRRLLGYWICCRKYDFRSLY
In short: as §1

[13] = target: T13, OR2AP1 (Homo sapiens) (UniProt Q8NGE2)
T13 sequence (whole entry): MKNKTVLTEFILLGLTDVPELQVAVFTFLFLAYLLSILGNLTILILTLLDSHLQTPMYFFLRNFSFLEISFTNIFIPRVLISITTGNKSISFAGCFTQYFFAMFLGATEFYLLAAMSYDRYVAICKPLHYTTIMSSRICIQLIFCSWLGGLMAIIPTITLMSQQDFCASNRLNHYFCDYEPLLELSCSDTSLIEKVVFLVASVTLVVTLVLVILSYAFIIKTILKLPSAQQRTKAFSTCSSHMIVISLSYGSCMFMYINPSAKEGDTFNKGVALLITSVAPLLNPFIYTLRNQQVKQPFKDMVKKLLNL
In short: as §1

[14] = target: T14, OR2AT4 (Homo sapiens) (UniProt A6NND4)
T14 sequence (whole entry): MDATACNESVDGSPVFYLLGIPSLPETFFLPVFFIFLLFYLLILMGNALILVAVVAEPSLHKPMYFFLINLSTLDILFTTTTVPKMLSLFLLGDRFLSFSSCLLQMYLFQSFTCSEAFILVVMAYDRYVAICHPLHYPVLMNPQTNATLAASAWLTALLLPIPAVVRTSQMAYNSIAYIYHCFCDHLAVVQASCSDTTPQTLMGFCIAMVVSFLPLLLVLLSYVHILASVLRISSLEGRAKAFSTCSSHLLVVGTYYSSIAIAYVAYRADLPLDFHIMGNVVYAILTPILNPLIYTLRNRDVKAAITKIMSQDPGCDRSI
In short: as §1

[15] = target: T15, OR2B11 (Homo sapiens) (UniProt Q5JQS5)
T15 sequence (whole entry): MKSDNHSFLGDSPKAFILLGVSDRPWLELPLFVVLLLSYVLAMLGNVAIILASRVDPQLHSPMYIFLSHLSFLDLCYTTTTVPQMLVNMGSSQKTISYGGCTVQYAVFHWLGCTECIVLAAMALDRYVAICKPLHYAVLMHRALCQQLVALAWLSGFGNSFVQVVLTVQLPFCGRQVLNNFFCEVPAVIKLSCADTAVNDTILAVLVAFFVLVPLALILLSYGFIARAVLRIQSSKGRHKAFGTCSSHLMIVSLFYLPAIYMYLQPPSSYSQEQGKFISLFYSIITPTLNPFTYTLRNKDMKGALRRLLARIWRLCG
In short: as §1

[16] = target: T16, OR2B2 (Homo sapiens) (UniProt Q9GZK3)
T16 sequence (whole entry): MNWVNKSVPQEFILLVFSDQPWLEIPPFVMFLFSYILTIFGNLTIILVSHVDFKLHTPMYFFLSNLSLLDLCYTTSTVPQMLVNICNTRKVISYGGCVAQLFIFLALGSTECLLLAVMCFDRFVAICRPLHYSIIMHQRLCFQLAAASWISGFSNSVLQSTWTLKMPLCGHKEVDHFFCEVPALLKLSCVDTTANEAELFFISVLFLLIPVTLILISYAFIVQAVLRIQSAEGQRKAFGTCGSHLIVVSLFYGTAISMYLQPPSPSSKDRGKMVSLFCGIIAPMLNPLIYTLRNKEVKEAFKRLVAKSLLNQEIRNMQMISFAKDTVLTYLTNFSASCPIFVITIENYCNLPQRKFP
In short: as §1

[17] = tested on: T17, OR2A1 T73A R74C S168C
T17 sequence (whole entry): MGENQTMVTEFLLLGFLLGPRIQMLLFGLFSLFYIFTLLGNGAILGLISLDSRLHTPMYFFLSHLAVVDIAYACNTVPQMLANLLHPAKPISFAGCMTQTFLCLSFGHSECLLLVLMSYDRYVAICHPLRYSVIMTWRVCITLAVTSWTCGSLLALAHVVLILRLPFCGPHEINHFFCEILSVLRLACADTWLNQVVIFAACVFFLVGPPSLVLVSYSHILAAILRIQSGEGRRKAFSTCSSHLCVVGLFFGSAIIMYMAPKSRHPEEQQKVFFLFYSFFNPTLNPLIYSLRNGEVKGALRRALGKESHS
In short: as §1

[18] = tested on: T18, OR2A2
T18 sequence (whole entry): T3 sequence (whole entry) with F280L
In short: as §1

[19] = tested on: T19, OR2A5 I126V A202S A255T
T19 sequence (whole entry): T6 sequence (whole entry) with I126V, A202S, A255T
In short: as §1

[20] = tested on: T20, OR2A7
T20 sequence (whole entry): T5 sequence (whole entry) with R238C, V250F
In short: as §1

Measured: odorant receptor agonist call

CCCCCC(=O)C(C)C(C)=O (stereo unspecified)
not listed: [17] | [18] | [19] | [20]
inactive: all other assays above

CCC1OC(=O)C(O)=C1C (stereo unspecified)
not listed: [11]
inactive: all other assays above

CCCO
inactive: [7]

CC(C)=CCCC(C)=CCO
inactive: [7]

CCCCCCCCCC(=O)OC
inactive: [7]

CCCCC(S)C(C)CO (stereo unspecified)
not listed: [17] | [18] | [19] | [20]
inactive: all other assays above

CCC(S)C(C)CO (stereo unspecified)
not listed: [17] | [18] | [19] | [20]
inactive: all other assays above

CCCCCCCCCCCCCCC(=O)O
inactive: [7]
